Values after ≈ are worked out from the molar mass of the structure shown. Active and inactive are the calls of the source. The calls are words filed in the database; no cut-off is given here.
What was measured:
Aspergillus flavus [1] = assay: Antimicrobial activity against Aspergillus flavus NCIM 902 at 500 ug/disk after 72 hrs by disk diffusion method; format: functional; conditions: NCIM 902, 72 h, read-out: DIZ
Method in brief: (§1)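 Disc diffusion on Sabouraud's dextrose agar. 100 µl of fungal suspension at 10⁶ CFU/ml is spread on the plate. Discs carry test compounds at two loadings in DMSO; DMSO alone is the negative control. Clotrimazole disc is the positive reference. Plates are incubated at 27 °C for 72 h, and the zone of inhibition diameter is measured.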

Proteus vulgaris = assay: Antimicrobial activity against Proteus vulgaris NCIM 2027 at 500 ug/disk after 24 hrs by disk diffusion method; format: functional
Method in brief: (§2)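 Disc diffusion on Mueller–Hinton agar. 100 µl of bacterial suspension at 10⁸ CFU/ml is spread on the plate. Discs carry test compounds at two loadings, dissolved in DMSO; DMSO alone serves as negative control. Ofloxacin disc is the positive reference. Plates are incubated at 37 °C for 24 h, and the inhibition zone diameter is measured.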

Aspergillus flavus [2] = assay: Antimicrobial activity against Aspergillus flavus NCIM 902 at 1000 ug/disk after 72 hrs by disk diffusion method; format: functional; conditions: NCIM 902, 72 h, read-out: DIZ; method in brief: as §1
Rhodotorula mucilaginosa [3] = assay: Antimicrobial activity against Rhodotorula rubra NCIM 3174 after 72 hrs by serial dilution method; format: functional; conditions: NCIM 3174, 72 h
Method in brief: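 MIC by broth dilution in Sabouraud's dextrose broth, run only on fungi found sensitive in the disc assay. Twofold serial dilutions were made in 1 ml broth per tube, covering 3.9 to 1000. Inoculated tubes were incubated at 27 °C for 72 h.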

Bacillus cereus = assay: Antimicrobial activity against Bacillus cereus NCIM 2155 at 1000 ug/disk after 24 hrs by disk diffusion method; format: functional; conditions: NCIM 2155, 24 h, read-out: DIZ; method in brief: as §2
Salmonella typhimurium [4] = assay: Antimicrobial activity against Salmonella Typhimurium NCIM 2501 at 500 ug/disk after 24 hrs by disk diffusion method; format: functional, Salmonella enterica subsp. enterica serovar Typhimurium; conditions: Salmonella enterica, NCIM 2501, 24 h; read-out: DIZ
Method in brief: (§3)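 Disc diffusion. 100 µl of bacterial suspension at 10⁸ CFU/ml was spread on Mueller–Hinton agar. Discs loaded with test compound dissolved in DMSO were placed on the lawn, with a DMSO-only disc as negative control. Plates were incubated at 37 °C for 24 h, and the inhibition zone diameter was measured.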

Trichoderma viride = assay: Antimicrobial activity against Trichoderma viride NCIM 1195 at 1000 ug/disk after 72 hrs by disk diffusion method; format: functional; conditions: NCIM 1195, 72 h, read-out: DIZ
Method in brief: (§4)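 Fungal disc diffusion. 100 µl of suspension at 10⁶ CFU/ml was spread on Sabouraud's dextrose agar. Discs carrying test compound in DMSO were applied, with a DMSO-only disc as negative control. Plates were incubated at 27 °C for 72 h, and the zone of inhibition diameter was measured.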

[5] = test system: Rhodococcus corynebacterioides; assay: Antimicrobial activity against Corynebacterium rubrum NCIM 2252 at 1000 ug/disk after 24 hrs by disk diffusion method; format: functional; conditions: Rhodococcoides corynebacterioides; method in brief: as §2
Aspergillus parasiticus [6] = assay: Antimicrobial activity against Aspergillus parasiticus NCIM 904 after 72 hrs by serial dilution method; format: functional; conditions: NCIM 904, 72 h
Method in brief: (§5)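 MIC by broth dilution in Sabouraud's dextrose broth, only for fungi sensitive in disc diffusion. Two-fold serial dilutions of compounds are made in 1 ml broth per tube, range 3.9 to 1000. Inoculated tubes are incubated at 27 °C for 72 h.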

Klebsiella aerogenes [7] = assay: Antimicrobial activity against Klebsiella aerogenes NCIM 2239 at 1000 ug/disk after 24 hrs by disk diffusion method; format: functional; method in brief: as §2
Rhodotorula mucilaginosa [8] = assay: Antimicrobial activity against Rhodotorula rubra NCIM 3174 at 500 ug/disk after 72 hrs by disk diffusion method; format: functional; conditions: NCIM 3174, 72 h, read-out: DIZ; method in brief: as §4
Escherichia coli [9] = assay: Antimicrobial activity against Escherichia coli NCIM 2065 at 1000 ug/disk after 24 hrs by disk diffusion method; format: functional; conditions: NCIM 2065, 24 h, read-out: DIZ; method in brief: as §2
Penicillium chrysogenum [10] = assay: Antimicrobial activity against Penicillium chrysogenum NCIM 707 at 1000 ug/disk after 72 hrs by disk diffusion method; format: functional; method in brief: as §1
Penicillium chrysogenum [11] = assay: Antimicrobial activity against Penicillium chrysogenum NCIM 707 at 500 ug/disk after 72 hrs by disk diffusion method; format: functional; method in brief: as §1
Escherichia coli [12] = assay: Antimicrobial activity against Escherichia coli NCIM 2065 at 500 ug/disk after 24 hrs by disk diffusion method; format: functional; method in brief: as §2
Aliivibrio fischeri [13] = assay: Antimicrobial activity against Vibrio fischeri NCIM 2154 at 1000 ug/disk after 24 hrs by disk diffusion method; format: functional; conditions: NCIM 2154, 24 h, read-out: DIZ; method in brief: as §3
Staphylococcus [14] = assay: Antimicrobial activity against Staphylococcus albus NCIM 2178 at 1000 ug/disk after 24 hrs by disk diffusion method; format: functional; method in brief: as §3
Lipomyces lipofer = assay: Antimicrobial activity against Lipomyces lipofer NCIM 3252 at 1000 ug/disk after 72 hrs by disk diffusion method; format: functional; method in brief: as §1
Aspergillus parasiticus [15] = assay: Antimicrobial activity against Aspergillus parasiticus NCIM 904 at 1000 ug/disk after 72 hrs by disk diffusion method; format: functional; conditions: NCIM 904, 72 h, read-out: DIZ; method in brief: as §1
[16] = test system: Rhodococcus corynebacterioides; assay: Antimicrobial activity against Corynebacterium rubrum NCIM 2252 at 500 ug/disk after 24 hrs by disk diffusion method; format: functional; conditions: Rhodococcoides corynebacterioides; method in brief: as §2
Aspergillus flavus [17] = assay: Antimicrobial activity against Aspergillus flavus NCIM 902 after 72 hrs by serial dilution method; format: functional; conditions: NCIM 535, 72 h, in the assay text read “NCIM 535” for “NCIM 902”; method in brief: as §5
Salmonella typhimurium [18] = assay: Antimicrobial activity against Salmonella Typhimurium NCIM 2501 at 1000 ug/disk after 24 hrs by disk diffusion method; format: functional, Salmonella enterica subsp. enterica serovar Typhimurium; conditions: Salmonella enterica, NCIM 2501, 24 h; read-out: DIZ; method in brief: as §3
Escherichia coli [19] = assay: Antimicrobial activity against Escherichia coli NCIM 2065 after 24 hrs by serial dilution method; format: functional; conditions: NCIM 2065, 24 h
Method in brief: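 Broth dilution MIC in nutrient broth, run only for organisms found sensitive in disc diffusion. Compounds are two-fold serially diluted in 1 ml sterile broth per tube, spanning 3.9 to 1000. Inoculated tubes are incubated at 37 °C for 24 h.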

Rhodotorula mucilaginosa [20] = assay: Antimicrobial activity against Rhodotorula rubra NCIM 3174 at 1000 ug/disk after 72 hrs by disk diffusion method; format: functional; conditions: NCIM 3174, 72 h, read-out: DIZ; method in brief: as §4
Aliivibrio fischeri [21] = assay: Antimicrobial activity against Vibrio fischeri NCIM 2154 after 24 hrs by serial dilution method; format: functional; conditions: NCIM 2154, 24 h
Pseudomonas aeruginosa = assay: Antimicrobial activity against Pseudomonas aeruginosa NCIM 2200 at 1000 ug/disk after 24 hrs by disk diffusion method; format: functional; method in brief: as §2
Bacillus subtilis [22] = assay: Antimicrobial activity against Bacillus subtilis NCIM 2063 at 1000 ug/disk after 24 hrs by disk diffusion method; format: functional; conditions: NCIM 2063, 24 h, read-out: DIZ; method in brief: as §2
Aspergillus fumigatus = assay: Antimicrobial activity against Aspergillus fumigatus NCIM 902 at 1000 ug/disk after 72 hrs by disk diffusion method; format: functional; method in brief: as §1
Bacillus subtilis [23] = assay: Antimicrobial activity against Bacillus subtilis NCIM 2063 at 500 ug/disk after 24 hrs by disk diffusion method; format: functional; method in brief: as §2
Klebsiella aerogenes [24] = assay: Antimicrobial activity against Klebsiella aerogenes NCIM 2239 at 500 ug/disk after 24 hrs by disk diffusion method; format: functional; method in brief: as §2
Staphylococcus [25] = assay: Antimicrobial activity against Staphylococcus albus NCIM 2178 at 500 ug/disk after 24 hrs by disk diffusion method; format: functional; method in brief: as §3

Row | SMILES | zone of inhibition at 500 µg/disc (Aspergillus flavus [1]) | diameter of the inhibition zone (DIZ) (Proteus vulgaris) | zone of inhibition at 1000 µg/disc (Aspergillus flavus [2]) | MIC (Rhodotorula mucilaginosa [3]) | zone of inhibition at 1000 µg/disc (Bacillus cereus) | zone of inhibition at 500 µg/disc (Salmonella typhimurium [4]) | zone of inhibition at 1000 µg/disc (Trichoderma viride) | diameter of the inhibition zone (DIZ) [5] | MIC (Aspergillus parasiticus [6]) | zone of inhibition at 500 µg/disc (Rhodotorula mucilaginosa [8]) | zone of inhibition at 1000 µg/disc (Escherichia coli [9]) | diameter of the inhibition zone (DIZ) (Penicillium chrysogenum [10]) | diameter of the inhibition zone (DIZ) (Penicillium chrysogenum [11]) | zone of inhibition at 1000 µg/disc (Aliivibrio fischeri [13]) | diameter of the inhibition zone (DIZ) (Staphylococcus [14]) | diameter of the inhibition zone (DIZ) (Lipomyces lipofer) | zone of inhibition at 1000 µg/disc (Aspergillus parasiticus [15]) | diameter of the inhibition zone (DIZ) [16] | MIC (Aspergillus flavus [17]) | zone of inhibition at 1000 µg/disc (Salmonella typhimurium [18]) | also measured
1 | CC1(C)CC(=O)C2=C(C1)Nc1c(ccc3ccccc13)C2c1ccccc1O (configuration not stated) | 9 mm | inactive | 10 mm | 7.8 µg/mL (≈ 21.1 µM) | 10 mm | 10 mm | 12 mm | inactive | 3.9 µg/mL (≈ 10.6 µM) | 10 mm | 8 mm | inactive | inactive | 8 mm | inactive | inactive | 16 mm | inactive | 62.5 µg/mL (≈ 169 µM) | 11 mm | zone of inhibition at 1000 µg/disc (Klebsiella aerogenes [7]; NCIM 2239, 24 h, read-out: DIZ): 10 mm; diameter of the inhibition zone (DIZ) (Escherichia coli [12]): inactive; MIC (Escherichia coli [19]): 125 µg/mL (≈ 338 µM); zone of inhibition at 1000 µg/disc (Rhodotorula mucilaginosa [20]): 14 mm; MIC (Aliivibrio fischeri [21]): 125 µg/mL (≈ 338 µM); diameter of the inhibition zone (DIZ) (Pseudomonas aeruginosa): inactive; zone of inhibition at 1000 µg/disc (Bacillus subtilis [22]): 9 mm; diameter of the inhibition zone (DIZ) (Aspergillus fumigatus): inactive; diameter of the inhibition zone (DIZ) (Bacillus subtilis [23]): inactive; zone of inhibition at 500 µg/disc (Klebsiella aerogenes [24]; NCIM 2239, 24 h, read-out: DIZ): 7 mm; diameter of the inhibition zone (DIZ) (Staphylococcus [25]): inactive
2 | CC1(C)CC(=O)C2=C(C1)Nc1c(ccc3ccccc13)C2c1ccccc1 (configuration not stated) | 9 mm | inactive | 10 mm | 31.2 µg/mL (≈ 88.3 µM) | 12 mm | 9 mm | 12 mm | inactive | 62.5 µg/mL (≈ 177 µM) | 10 mm | 10 mm | inactive | inactive | 8 mm | inactive | inactive | 10 mm | inactive | 62.5 µg/mL (≈ 177 µM) | 10 mm | diameter of the inhibition zone (DIZ) (Klebsiella aerogenes [7]): inactive; zone of inhibition at 500 µg/disc (Escherichia coli [12]; NCIM 2065, 24 h, read-out: DIZ): 7 mm; MIC (Escherichia coli [19]): 62.5 µg/mL (≈ 177 µM); zone of inhibition at 1000 µg/disc (Rhodotorula mucilaginosa [20]): 12 mm; MIC (Aliivibrio fischeri [21]): 125 µg/mL (≈ 354 µM); diameter of the inhibition zone (DIZ) (Pseudomonas aeruginosa): inactive; zone of inhibition at 1000 µg/disc (Bacillus subtilis [22]): 11 mm; zone of inhibition at 1000 µg/disc (Aspergillus fumigatus; NCIM 902, 72 h, read-out: DIZ): 10 mm; zone of inhibition at 500 µg/disc (Bacillus subtilis [23]; NCIM 2063, 24 h, read-out: DIZ): 8 mm; diameter of the inhibition zone (DIZ) (Klebsiella aerogenes [24]): inactive; diameter of the inhibition zone (DIZ) (Staphylococcus [25]): inactive

Reference: ChEMBL document CHEMBL1138564, “Microwave-induced synthesis and anti-microbial activities of 7,10,11,12-tetrahydrobenzo[c]acridin-8(9H)-one derivatives” (2009)
